Calls of active or inactive are those of the source. The rule behind the calls is not given here.
Legend:
[1] = Cmax in rat at 1 mg/kg, iv; type: ADME, organism-based; parameters: dose 1 mg/kg, route intravenous; details: in vivo
Procedure, shortened: (§1)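 Rats dosed once with the HCl salt, either i.v. at 1 mg/kg (n = 2 or 3) or orally at 5 mg/kg (n = 3). Plasma and brain levels were followed to derive Cmax, Clast, Tmax, t1/2, AUC, dose-normalised AUC, oral bioavailability (F) and the brain/plasma ratio.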

Rattus norvegicus [2] = test: Clast in rat at 1 mg/kg, iv; type: ADME, organism-based; parameters: dose 1 mg/kg, route intravenous; details: in vivo; procedure, shortened: as §1
[3] = Half life in rat at 1 mg/kg, iv; type: ADME, organism-based; parameters: dose 1 mg/kg, route intravenous; details: in vivo; procedure, shortened: as §1
Rattus norvegicus [4] = test: (§2) AUC (0 to infinity) in rat at 1 mg/kg, iv; type: ADME, organism-based, Plasma; parameters: time infinity, dose 1 mg/kg, route intravenous; details: in vivo; procedure, shortened: as §1
Rattus norvegicus [5] = test: Dose normalized AUC (0 to infinity) in rat at 1 mg/kg, iv; type: ADME, organism-based; parameters: dose 1 mg/kg, route intravenous; details: in vivo; procedure, shortened: as §1
[6] = Cmax in rat at 5 mg/kg, po; type: ADME, organism-based; parameters: dose 5 mg/kg, route oral; details: in vivo; procedure, shortened: as §1
Rattus norvegicus [7] = test: Clast in rat at 5 mg/kg, po; type: ADME, organism-based; parameters: dose 5 mg/kg, route oral; details: in vivo; procedure, shortened: as §1
[8] = Tmax in rat at 5 mg/kg, po; type: ADME, organism-based; parameters: dose 5 mg/kg, route oral; details: in vivo; procedure, shortened: as §1
[9] = Elimination half life in rat at 5 mg/kg, po; type: ADME, organism-based; parameters: dose 5 mg/kg, route oral; details: in vivo, read-out: beta t1/2 (converted); procedure, shortened: as §1
Rattus norvegicus [10] = test: Dose normalized AUCirlf in rat at 5 mg/kg, po; type: ADME, organism-based; parameters: dose 5 mg/kg, route oral; details: in vivo; procedure, shortened: as §1
Rattus norvegicus [11] = test: (§3) Oral bioavailability in rat at 5 mg/kg; type: ADME, organism-based; details: in vivo; procedure, shortened: as §1
[12] = Cmax in rat plasma; type: ADME, organism-based; procedure, shortened: as §1
Plasma = test: Clast in rat plasma; type: ADME, cell-free; procedure, shortened: as §1
[13] = Tmax in rat plasma; type: ADME, cell-free; procedure, shortened: as §1
[14] = Half life in rat plasma; type: ADME, cell-free; procedure, shortened: as §1
[15] = AUC in rat plasma; type: ADME, cell-free; procedure, shortened: as §1
[16] = Cmax in rat brain; type: ADME, organism-based; procedure, shortened: as §1
Brain = test: Clast in rat brain; type: ADME, tissue-based; details: in vivo; procedure, shortened: as §1
[17] = Tmax in rat brain; type: ADME, tissue-based; procedure, shortened: as §1
[18] = Half life in rat brain; type: ADME, tissue-based; procedure, shortened: as §1
[19] = AUC in rat brain; type: ADME, tissue-based; procedure, shortened: as §1
[20] = Ratio of drug level in brain to plasma in rat; type: ADME, cell-free; procedure, shortened: as §1
[21] = target: 5-hydroxytryptamine receptor 2A (Homo sapiens, UniProt P28223); test: Displacement of [3H]ketanserin from human recombinant 5-HT2A receptor expressed in CHO-K1 cells after 60 mins; type: cell-based
Procedure, shortened: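 Membranes were from CHO-K1 cells stably expressing 5-HT2A. Radioligand was at 1 nM, with mianserin defining nonspecific binding. Incubation ran 60 min at 27 °C in 50 mM Tris–HCl pH 7.4 with 4 mM CaCl2 and 0.1% ascorbic acid. Harvesting was by filtration through glass-fibre filters presoaked in 0.5% PEI.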

[22] = target: T1, 5-hydroxytryptamine receptor 2C (Homo sapiens, UniProt P28335); test: Displacement of [3H]mesulergine from human recombinant 5-HT2C receptor expressed in CHO-K1 cells after 60 mins by rapid filtration assay; type: cell-based
T1 sequence (P28335 whole entry): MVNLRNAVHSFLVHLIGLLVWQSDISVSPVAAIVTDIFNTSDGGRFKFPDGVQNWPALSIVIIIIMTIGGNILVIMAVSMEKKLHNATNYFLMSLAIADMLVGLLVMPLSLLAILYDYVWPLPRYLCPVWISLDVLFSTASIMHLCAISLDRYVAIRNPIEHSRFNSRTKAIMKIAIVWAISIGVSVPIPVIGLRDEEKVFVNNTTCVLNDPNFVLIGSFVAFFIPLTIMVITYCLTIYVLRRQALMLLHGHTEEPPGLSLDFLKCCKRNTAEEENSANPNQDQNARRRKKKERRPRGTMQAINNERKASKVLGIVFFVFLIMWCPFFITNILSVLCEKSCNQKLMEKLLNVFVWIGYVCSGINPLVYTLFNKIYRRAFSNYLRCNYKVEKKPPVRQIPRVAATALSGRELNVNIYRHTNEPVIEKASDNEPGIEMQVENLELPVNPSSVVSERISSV
Procedure, shortened: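 Frozen membranes were from CHO-K1 cells stably expressing human recombinant 5-HT2C, with 1.4 nM [3H]mesulergine. Buffer was 50 mM Tris–HCl pH 7.4, 4 mM CaCl2 and 0.1% ascorbic acid, with methiothepin for nonspecific binding. Incubation ran 60 min at 27 °C, stopped by rapid filtration through 0.5% PEI-presoaked glass-fibre filters.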

[23] = target: Sodium-dependent serotonin transporter (Homo sapiens, UniProt P31645); test: Displacement of [3H]imipramine from human SERT expressed in HEK293 cells after 30 mins by rapid filtration assay; type: cell-based
Procedure, shortened: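 Frozen membranes were from HEK293 cells expressing human SERT, with 4 nM [3H]imipramine in 50 mM Tris–HCl pH 7.4, 120 mM NaCl and 5 mM KCl. Unlabelled imipramine defined nonspecific binding. Incubation ran 30 min at 27 °C, terminated by rapid filtration through 0.5% PEI-presoaked glass-fibre filters.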

[24] = as §2; type: ADME, organism-based, Plasma; parameters: time infinity, dose 1 mg/kg, route intravenous; details: plasma; procedure, shortened: as §1
[25] = AUC (0 to infinity) in rat at 5 mg/kg, po; type: ADME, organism-based; parameters: time infinity, dose 5 mg/kg, route oral; details: plasma; procedure, shortened: as §1
[26] = as §3; type: ADME, organism-based; details: in vivo; procedure, shortened: as §1
Mus musculus [27] = test: Antidepressant activity in mouse assessed as decrease in duration of immobility at 100 mg/kg, po during final 5 mins of the 6 mins session by forced swimming test; type: functional
Procedure, shortened: (§4)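 Mice swam 10 min in a 25-cm glass cylinder (10 cm diameter) holding 15 cm of water at 23 1 °C. Twenty-four hours later, drug was given po 60 min before retesting. Immobility (floating upright with only small movements keeping head above water) was totalled over the last 5 min of the 6-min test.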

Mus musculus [28] = test: Antidepressant activity in mouse assessed as decrease in duration of immobility at 10 mg/kg, po during final 5 mins of the 6 mins session by forced swimming test; type: functional; procedure, shortened: as §4
[29] = target: 5-hydroxytryptamine receptor 7 (Homo sapiens, UniProt P34969); test: Inhibition of 5HT7 receptor
Mus musculus [30] = test: Antidepressant activity in mouse assessed as decrease in duration of immobility at 25 mg/kg, po during final 5 mins of the 6 mins session by forced swimming test; type: functional; parameters: scale not given: the % may be the effect or the level left; procedure, shortened: as §4
[31] = target: T2, 5-hydroxytryptamine receptor 1A (Homo sapiens, UniProt P08908); test: Inhibition of 5HT1A receptor
T2 sequence (P08908 whole entry): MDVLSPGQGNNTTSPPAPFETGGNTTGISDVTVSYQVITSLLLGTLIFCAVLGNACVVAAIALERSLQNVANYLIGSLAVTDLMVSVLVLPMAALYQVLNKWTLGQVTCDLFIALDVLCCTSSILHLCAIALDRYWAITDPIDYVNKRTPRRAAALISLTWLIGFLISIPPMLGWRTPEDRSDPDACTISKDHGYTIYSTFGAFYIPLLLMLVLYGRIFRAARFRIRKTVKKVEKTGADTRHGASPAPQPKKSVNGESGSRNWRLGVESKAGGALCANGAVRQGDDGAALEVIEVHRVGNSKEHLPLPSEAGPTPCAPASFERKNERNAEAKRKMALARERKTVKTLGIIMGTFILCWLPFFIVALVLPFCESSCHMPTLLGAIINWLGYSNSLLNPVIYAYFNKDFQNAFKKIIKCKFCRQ

[32] = target: 5-hydroxytryptamine receptor 6 (Homo sapiens, UniProt P50406); test: Inhibition of 5HT6 receptor
D(2) dopamine receptor = D(2) dopamine receptor (Homo sapiens, UniProt P14416); test: Inhibition of dopamine D2 receptor
D(3) dopamine receptor = D(3) dopamine receptor (Homo sapiens, UniProt P35462); test: Inhibition of dopamine D3 receptor
D(4) dopamine receptor = target: T3, D(4) dopamine receptor (Homo sapiens, UniProt P21917); test: Inhibition of dopamine D4 receptor
T3 sequence (P21917 whole entry): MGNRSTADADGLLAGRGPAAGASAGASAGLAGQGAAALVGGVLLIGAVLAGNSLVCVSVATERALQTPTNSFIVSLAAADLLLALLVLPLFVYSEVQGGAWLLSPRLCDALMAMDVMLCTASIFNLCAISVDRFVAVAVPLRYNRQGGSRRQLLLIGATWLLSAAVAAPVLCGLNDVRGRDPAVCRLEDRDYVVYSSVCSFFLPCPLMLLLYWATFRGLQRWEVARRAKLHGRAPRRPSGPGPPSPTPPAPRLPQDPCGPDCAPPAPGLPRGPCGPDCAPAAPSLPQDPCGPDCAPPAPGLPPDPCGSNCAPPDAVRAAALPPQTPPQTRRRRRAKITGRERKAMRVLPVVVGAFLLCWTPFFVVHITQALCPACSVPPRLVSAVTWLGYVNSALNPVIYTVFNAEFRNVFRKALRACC

5-hydroxytryptamine receptor 2A, sequence (P28223 whole entry): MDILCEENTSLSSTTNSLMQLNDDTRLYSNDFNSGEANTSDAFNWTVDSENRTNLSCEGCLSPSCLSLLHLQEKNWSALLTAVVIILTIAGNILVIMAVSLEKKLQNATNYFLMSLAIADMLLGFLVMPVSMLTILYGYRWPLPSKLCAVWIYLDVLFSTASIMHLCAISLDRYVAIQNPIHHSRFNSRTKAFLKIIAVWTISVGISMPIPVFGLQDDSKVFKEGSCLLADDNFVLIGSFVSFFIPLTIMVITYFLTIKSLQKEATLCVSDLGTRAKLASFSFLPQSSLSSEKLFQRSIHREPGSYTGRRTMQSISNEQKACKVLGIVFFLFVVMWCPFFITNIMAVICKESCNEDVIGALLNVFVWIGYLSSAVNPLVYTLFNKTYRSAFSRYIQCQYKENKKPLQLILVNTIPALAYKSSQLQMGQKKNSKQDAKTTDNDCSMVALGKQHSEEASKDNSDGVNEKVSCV
Sodium-dependent serotonin transporter, sequence (P31645 whole entry): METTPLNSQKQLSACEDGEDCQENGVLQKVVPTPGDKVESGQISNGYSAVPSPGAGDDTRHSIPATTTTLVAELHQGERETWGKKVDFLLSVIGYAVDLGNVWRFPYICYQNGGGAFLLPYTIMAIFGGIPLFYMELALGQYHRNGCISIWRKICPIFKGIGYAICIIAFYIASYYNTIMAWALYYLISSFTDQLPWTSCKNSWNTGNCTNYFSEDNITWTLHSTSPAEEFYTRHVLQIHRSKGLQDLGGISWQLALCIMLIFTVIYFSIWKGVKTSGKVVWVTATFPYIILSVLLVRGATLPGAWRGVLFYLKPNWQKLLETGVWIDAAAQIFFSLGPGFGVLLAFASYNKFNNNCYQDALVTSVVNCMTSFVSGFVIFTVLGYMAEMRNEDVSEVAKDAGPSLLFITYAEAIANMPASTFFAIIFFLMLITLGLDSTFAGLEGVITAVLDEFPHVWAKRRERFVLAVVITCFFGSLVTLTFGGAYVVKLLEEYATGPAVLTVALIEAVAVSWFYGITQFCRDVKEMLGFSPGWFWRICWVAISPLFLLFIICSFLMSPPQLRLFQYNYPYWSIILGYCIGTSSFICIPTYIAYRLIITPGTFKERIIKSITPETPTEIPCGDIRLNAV
5-hydroxytryptamine receptor 7, sequence (P34969 whole entry): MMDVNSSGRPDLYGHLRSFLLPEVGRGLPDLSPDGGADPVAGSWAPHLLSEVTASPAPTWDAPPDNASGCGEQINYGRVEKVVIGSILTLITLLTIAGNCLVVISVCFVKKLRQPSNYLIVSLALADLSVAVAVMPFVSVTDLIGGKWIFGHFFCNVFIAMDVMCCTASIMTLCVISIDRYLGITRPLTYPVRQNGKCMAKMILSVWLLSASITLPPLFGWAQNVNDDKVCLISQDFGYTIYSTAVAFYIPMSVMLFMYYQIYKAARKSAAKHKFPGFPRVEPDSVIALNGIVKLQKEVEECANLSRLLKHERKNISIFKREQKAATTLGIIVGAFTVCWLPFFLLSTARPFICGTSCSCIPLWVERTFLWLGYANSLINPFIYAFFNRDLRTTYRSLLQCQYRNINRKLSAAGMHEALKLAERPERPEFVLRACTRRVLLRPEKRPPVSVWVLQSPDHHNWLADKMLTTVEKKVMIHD
D(3) dopamine receptor, sequence (P35462 whole entry): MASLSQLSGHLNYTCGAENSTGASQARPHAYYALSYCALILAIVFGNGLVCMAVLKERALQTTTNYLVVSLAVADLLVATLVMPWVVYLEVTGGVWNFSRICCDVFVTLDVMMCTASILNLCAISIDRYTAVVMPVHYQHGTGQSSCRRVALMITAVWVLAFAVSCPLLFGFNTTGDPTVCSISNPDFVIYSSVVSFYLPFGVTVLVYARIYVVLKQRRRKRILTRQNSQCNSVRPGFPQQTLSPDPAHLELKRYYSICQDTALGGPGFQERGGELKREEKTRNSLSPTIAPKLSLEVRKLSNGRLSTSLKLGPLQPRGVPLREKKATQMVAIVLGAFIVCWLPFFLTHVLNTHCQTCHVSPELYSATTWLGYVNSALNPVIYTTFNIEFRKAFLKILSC
D(2) dopamine receptor, sequence (P14416 whole entry): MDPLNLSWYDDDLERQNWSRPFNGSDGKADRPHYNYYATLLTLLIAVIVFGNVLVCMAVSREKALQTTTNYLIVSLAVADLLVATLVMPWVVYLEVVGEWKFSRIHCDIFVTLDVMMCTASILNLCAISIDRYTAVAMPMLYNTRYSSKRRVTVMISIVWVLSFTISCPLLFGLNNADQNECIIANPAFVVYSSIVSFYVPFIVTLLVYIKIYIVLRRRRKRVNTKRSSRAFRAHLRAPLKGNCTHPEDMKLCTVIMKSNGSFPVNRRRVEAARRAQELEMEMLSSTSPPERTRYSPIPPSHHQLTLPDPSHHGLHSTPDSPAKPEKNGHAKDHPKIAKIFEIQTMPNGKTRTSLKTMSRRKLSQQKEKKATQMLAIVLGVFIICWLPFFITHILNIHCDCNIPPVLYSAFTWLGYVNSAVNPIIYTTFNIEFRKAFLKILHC
5-hydroxytryptamine receptor 6, sequence (P50406 whole entry): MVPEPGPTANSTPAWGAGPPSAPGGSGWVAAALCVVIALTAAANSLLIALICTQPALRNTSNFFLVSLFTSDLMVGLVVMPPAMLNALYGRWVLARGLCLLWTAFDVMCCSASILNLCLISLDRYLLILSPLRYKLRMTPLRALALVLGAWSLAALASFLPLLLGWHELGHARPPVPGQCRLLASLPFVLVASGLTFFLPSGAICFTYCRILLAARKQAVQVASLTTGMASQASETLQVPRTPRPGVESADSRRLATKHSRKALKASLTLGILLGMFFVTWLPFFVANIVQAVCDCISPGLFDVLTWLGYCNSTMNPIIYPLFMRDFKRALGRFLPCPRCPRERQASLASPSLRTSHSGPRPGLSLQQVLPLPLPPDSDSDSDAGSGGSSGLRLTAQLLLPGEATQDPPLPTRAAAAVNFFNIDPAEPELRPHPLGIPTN

Structure (SMILES): Cc1[nH]c(-c2ccccc2)cc1C(=O)NCCCN1CCN(c2cccc(Cl)c2Cl)CC1.Cl
- Cmax [1]: 690 ng/mL
- Clast (Rattus norvegicus [2]): 4 ng/mL
- half-life [3]: 1.76 h
- AUC (Rattus norvegicus [4]): 20.945 µg·min/mL
- AUC/dose (Rattus norvegicus [5]): 20.945 µg·min/mL
- Cmax [6]: 245 ng/mL
- Clast (Rattus norvegicus [7]): 1 ng/mL
- Tmax [8]: 1.17 h
- half-life [9]: 2.52 h
- AUC/dose (Rattus norvegicus [10]): 12.783 µg·min/mL
- F (Rattus norvegicus [11]): 61.03%
- Cmax [12]: 190 ng/mL
- Clast (Plasma): 100 ng/mL
- Tmax [13]: 2 h
- half-life [14]: 1.97 h
- AUC [15]: 538 ng·h/mL
- Cmax [16]: 90 ng/mL
- Clast (Brain): 60 ng/mL
- Tmax [17]: 2 h
- half-life [18]: 3.42 h
- AUC [19]: 247 ng·h/mL
- Kp [20]: 46

Structure (SMILES): Cc1cccc(N2CCN(CCCNC(=O)c3cc(-c4ccccc4)n(N4CCCCC4)c3C)CC2)c1C
- IC50 [21]: 0.133 µM
- IC50 [22]: 0.417 µM
- IC50 [23]: 0.092 µM

Structure (SMILES): Cc1c(C(=O)NCCN2CCN(c3cccc(Cl)c3Cl)CC2)cc(-c2ccccc2)n1C
- IC50 [21]: 0.175 µM
- IC50 [22]: 0.156 µM
- IC50 [23]: 0.057 µM

Structure (SMILES): Cc1c(C(=O)NCCCN2CCN(c3cccc(Cl)c3)CC2)cc(-c2ccccc2)n1N1CCCCC1
- IC50 [21]: 0.441 µM
- IC50 [22]: 0.448 µM
- IC50 [23]: 0.11 µM

Structure (SMILES): Cc1c(C(=O)NCCCN2CCN(c3cccc(Cl)c3Cl)CC2)cc(-c2ccccc2)n1C.Cl
- Cmax [1]: 454 ng/mL
- Clast (Rattus norvegicus [2]): 8 ng/mL
- half-life [3]: 2.82 h
- AUC(0-inf) [24]: 312 ng·h/mL
- AUC/dose (Rattus norvegicus [5]): 18.703 µg·min/mL
- Cmax [6]: 118 ng/mL
- Clast (Rattus norvegicus [7]): 1 ng/mL
- Tmax [8]: 0.75 h
- half-life [9]: 3.14 h
- AUC(0-inf) [25]: 386 ng·h/mL
- AUC/dose (Rattus norvegicus [10]): 4.63 µg·min/mL
- bioavailability [26]: 24.8%
- Cmax [12]: 70 ng/mL
- Clast (Plasma): 40 ng/mL
- Tmax [13]: 1 h
- half-life [14]: 3.71 h
- AUC [15]: 240 ng·h/mL
- Cmax [16]: 30 ng/mL
- Clast (Brain): 20 ng/mL
- Tmax [17]: 2 h
- half-life [18]: 4.28 h
- AUC [19]: 82.7 ng·h/mL
- Kp [20]: 34.5

Structure (SMILES): Cc1c(C(=O)NCCCN2CCN(c3cccc(Cl)c3Cl)CC2)cc(-c2ccccc2)n1N1CCCCC1
- Activity (Mus musculus [27]): Active
- Activity (Mus musculus [28]): inactive
- IC50 [29]: 0.493 µM

Structure (SMILES): Cc1[nH]c(-c2ccccc2)cc1C(=O)NCCCN1CCN(c2cccc(Cl)c2Cl)CC1 [listing 1 of 2 here]
- Activity (Mus musculus [27]): Active
- Activity (Mus musculus [28]): inactive

Structure (SMILES): Cc1[nH]c(-c2ccccc2)cc1C(=O)NCCCN1CCN(c2cccc(Cl)c2Cl)CC1 [listing 2 of 2 here]
- IC50 [23]: 0.137 µM
- Activity (Mus musculus [30]): <50%
- IC50 [31]: 0.117 µM
- IC50 [32]: 1.41 µM
- IC50 [29]: 0.456 µM
- IC50 (D(2) dopamine receptor): 1.07 µM
- IC50 (D(3) dopamine receptor): 0.334 µM
- IC50 (D(4) dopamine receptor): 1.84 µM

Structure (SMILES): Cc1c(C(=O)NCCCN2CCN(c3cccc(Cl)c3Cl)CC2)cc(-c2ccccc2)n1-c1ccc(F)cc1
- IC50 [29]: 0.524 µM

Reference: ChEMBL document CHEMBL1154983, “Arylpiperazine-containing pyrrole 3-carboxamide derivatives targeting serotonin 5-HT(2A), 5-HT(2C), and the serotonin transporter as a potential antidepressant” (Bioorg Med Chem Lett, 2010)
